Measured values published in ChEMBL document CHEMBL4602721, “Discovery of Potent Inhibitors against P-Glycoprotein-Mediated Multidrug Resistance Aided by Late-Stage Functionalization of a 2-(4-(Pyridin-2-yl)phenoxy)pyridine Analogue” (J Med Chem, 2020).

Columns and labels:
[1] = molecular target: T1, ATP-dependent translocase ABCB1 (Homo sapiens, UniProt P08183); experiment: Reversal of Pgp-mediated DOX resistance in human SW620/AD300 cells assessed as potentiation of DOX-induced cytotoxicity by measuring inhibition of cell proliferation at 1 uM incubated for 48 hrs by SRB assay (reference value: 5.3 +/- 3 %); type: cell-based
T1 sequence (P08183 whole entry): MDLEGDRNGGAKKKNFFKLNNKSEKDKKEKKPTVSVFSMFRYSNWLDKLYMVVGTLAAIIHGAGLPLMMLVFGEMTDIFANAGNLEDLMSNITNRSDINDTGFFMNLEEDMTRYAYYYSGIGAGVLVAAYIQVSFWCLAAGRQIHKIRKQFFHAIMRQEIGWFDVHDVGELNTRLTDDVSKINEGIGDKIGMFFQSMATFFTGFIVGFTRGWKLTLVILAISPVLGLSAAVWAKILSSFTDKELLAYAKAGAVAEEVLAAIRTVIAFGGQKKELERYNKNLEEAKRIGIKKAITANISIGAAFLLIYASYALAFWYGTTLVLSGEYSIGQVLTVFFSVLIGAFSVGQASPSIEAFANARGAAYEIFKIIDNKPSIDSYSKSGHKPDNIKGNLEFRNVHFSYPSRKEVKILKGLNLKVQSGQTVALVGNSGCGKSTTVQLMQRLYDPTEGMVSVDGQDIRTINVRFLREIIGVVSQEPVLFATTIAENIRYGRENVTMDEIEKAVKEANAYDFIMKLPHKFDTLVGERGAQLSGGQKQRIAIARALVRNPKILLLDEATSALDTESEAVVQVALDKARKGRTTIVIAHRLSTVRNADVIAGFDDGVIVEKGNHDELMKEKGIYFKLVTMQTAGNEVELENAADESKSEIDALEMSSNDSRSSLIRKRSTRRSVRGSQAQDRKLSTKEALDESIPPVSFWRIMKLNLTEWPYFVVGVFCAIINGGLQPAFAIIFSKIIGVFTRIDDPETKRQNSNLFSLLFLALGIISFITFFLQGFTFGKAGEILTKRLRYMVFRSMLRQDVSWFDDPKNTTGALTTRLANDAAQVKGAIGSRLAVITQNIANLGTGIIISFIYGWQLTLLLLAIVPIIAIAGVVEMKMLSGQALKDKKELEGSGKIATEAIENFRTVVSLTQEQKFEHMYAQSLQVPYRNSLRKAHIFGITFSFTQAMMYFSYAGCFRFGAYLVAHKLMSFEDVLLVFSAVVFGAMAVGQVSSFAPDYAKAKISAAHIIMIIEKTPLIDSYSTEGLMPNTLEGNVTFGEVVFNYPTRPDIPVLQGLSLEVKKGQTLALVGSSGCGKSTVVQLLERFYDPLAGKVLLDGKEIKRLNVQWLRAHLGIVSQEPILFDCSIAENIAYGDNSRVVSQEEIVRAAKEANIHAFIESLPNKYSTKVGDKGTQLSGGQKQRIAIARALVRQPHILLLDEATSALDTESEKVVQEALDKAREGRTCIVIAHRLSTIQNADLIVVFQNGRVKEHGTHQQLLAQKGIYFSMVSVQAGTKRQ

[2] = molecular target: T1, ATP-dependent translocase ABCB1; experiment: Reversal of Pgp-mediated DOX resistance in human SW620/AD300 cells assessed as potentiation of DOX-induced cytotoxicity by measuring change in DOX IC50 at 1 uM incubated for 48 hrs by SRB assay relative to DOX alone; type: cell-based; conditions: sw620/ad300, 48 h
[3] = Cytotoxicity against human SW620/AD300 cells assessed as cell growth inhibition at 10 uM incubated for 48 hrs by SRB assay relative to control; type: cell-based; conditions: read-out: GI
K562/A02 = experiment: Potentiation of DOX-induced anti tumor activity against human K562/A02 cells xenografted in BALB/c mouse assessed as tumor size at 3 mg/kg, iv administered every 2 days for 14 days measured during compound dosing by caliper method (reference value: 610 mm3); type: functional
Summary of the method: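 Mice bearing subcutaneous ABCB1-overexpressing K562/A02 xenografts treated with DOX alone, modulator alone, or combinations (verapamil as comparator) for 14 days; tumor volume measured every two days.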

SMILES	inhibition at 1 µM [1] [%]	fold change (FC) [2]	inhibition at 48 h, 10 µM [3] [%]	Activity (K562/A02) [mm3]
COc1cc2c(cc1OC)CN(C(=O)/C=C/c1c3n(c4ccccc14)C(c1ccccc1)Oc1ccccc1-3)CC2 (stereo not given)	41.4			
COc1cc2c(cc1OC)CN(CCc1ccc(NC(=O)/C=C/c3ccc(Oc4ccc(-c5ccccn5)c(C)c4)nc3)cc1)CC2	58.2	68.14	17.1	
COc1ccc(CCN(C)CCCC(C#N)(c2ccc(OC)c(OC)c2)C(C)C)cc1OC (stereo not given)	26.1			508
COc1ccc(C(=O)NN2CC(c3c(-c4ccccc4)n(C)c4ncccc34)=CC2=O)cc1OC	14			
COc1cc2c(cc1OC)CN(CCc1ccc(NC(=O)C(c3c(-c4ccccc4)n(C)c4ccccc34)N3CCOCC3)cc1)CC2 (stereo not given)	61.7	60.71	42	
COc1cc2c(cc1OC)CN(C(=O)/C=C/c1c3n(c4ncccc14)CCc1ccccc1-3)CC2	45.4			
COc1cc2c(cc1OC)CN(CCc1ccc(NC(=O)/C=C/c3ccc(Oc4cccc(-c5ccccn5)c4)nc3)cc1)CC2	56.5	44.52		
COc1ccc(CN2CC(c3c(-c4ccccc4)n(C)c4ncccc34)=CC2=O)cc1OC	20.7			
COc1cc2c(cc1OC)CN(CCc1ccc(NC(=O)/C=C/c3cc(-c4ccccn4)cc(C)c3Oc3ccccn3)cc1)CC2	64	60.71	17	
COc1cc2c(cc1OC)CN(C(=O)/C=C/c1c(-c3ccccc3)nc3ccccn13)CC2	37.5			
COc1cc2c(cc1OC)CN(C(=O)/C(F)=C/c1c(-c3ccccc3)n(C)c3ncccc13)CC2	12.2			
COc1cc2c(cc1OC)CN(S(=O)(=O)/C=C/c1c(-c3ccccc3)n(C)c3ccccc13)CC2	25.4			
COc1cc2c(cc1OC)CN(CCc1ccc(NC(=O)C3CC3c3ccc(Oc4ccc(-c5ccccn5)cc4)nc3)cc1)CC2 (stereo not given)	59	43.93		
COc1cc2c(cc1OC)CN(CCc1ccc(NC(=O)c3ccc(Oc4ccc(-c5ccccn5)cc4)nc3)cc1)CC2	36.1			
COc1cc2c(cc1OC)CN(CCc1ccc(NC(=O)/C=C/c3ccc(Oc4cc(O)c(-c5ccccn5)c(O)c4)nc3)cc1)CC2	56.3	42.81		
COc1cc2c(cc1OC)CN(S(=O)(=O)/C=C/c1c(-c3ccccc3)n(C)c3ncccc13)CC2	37.9			
COc1cc2c(cc1OC)CN(C(=O)/C=C/c1nc(-c3ccccn3)n(C)c1-c1ccccc1)CC2	28.2			
COc1cc2c(cc1OC)CN(CCc1ccc(NC(=O)/C=C/c3ccc(Oc4ccc(-c5ccccn5)c(F)c4)nc3)cc1)CC2	49.8			
COc1cc2c(cc1OC)CN(CCc1ccc(NC(=O)/C=C/c3ccc(Oc4ccc(-c5cccnc5)cc4)nc3)cc1)CC2	62.6	85.62	13.9	
COc1cc2c(cc1OC)CN(CCc1ccc(NC(=O)/C=C/c3c(-c4ccccc4)n(C)c4ncccc34)cc1)CC2	63	40.72		
COc1cc2c(cc1OC)CN(CCc1ccc(NC(=O)/C=C/c3ccc(Oc4ccc(-c5ccccn5)cc4I)nc3)cc1)CC2	59.2	43.93		
Cn1c(-c2ccccc2)c(/C=C/C(=O)Nc2nc3ccccc3s2)c2cccnc21	44.7			
COc1cc2c(cc1OC)CN(CCc1ccc(NC(=O)/C=C/c3ccc(Oc4ccc(-c5ccccn5)c(C#N)c4)nc3)cc1)CC2	58.3	54.74	13.9	

SMILES	inhibition at 1 µM [1] [%]	fold change (FC) [2]	inhibition at 48 h, 10 µM [3] [%]	Activity (K562/A02) [mm3]
COc1cc2c(cc1OC)CN(CCc1ccc(NC(=O)/C=C/c3ccc(Oc4c(I)cc(-c5ccccn5)cc4I)nc3)cc1)CC2	53.2	28.3		
COc1cc2c(cc1OC)CN(CCc1ccc(NC(=O)/C=C/c3ccc(Oc4ccc(-c5ccccn5)cc4Br)nc3)cc1)CC2	60.1	47.7		
COc1cc2c(cc1OC)CN(C(=O)/C=C/c1c3n(c4ncccc14)Cc1ccccc1-3)CC2	22.9			
COc1ccc(C(=O)NNC(=O)/C=C/c2c(-c3ccccc3)n(C)c3ncccc23)cc1OC	10.9			
COc1cc2c(cc1OC)CN(C(=O)/C=C/c1c3n(c4ccccc14)C(c1cccs1)Oc1ccccc1-3)CC2 (stereo not given)	44.3			
COc1cc2c(cc1OC)CN(C(=O)/C=C/c1c3n(c4ccccc14)C(C1CCCCC1)Oc1ccccc1-3)CC2 (stereo not given)	40.1			
COc1cc2c(cc1OC)CN(CCc1ccc(NC(=O)/C=C/c3cccc(Oc4ccc(-c5ccccn5)cc4)n3)cc1)CC2	60.2	33.73		
Cn1c(-c2ccccc2)c(/C=C/C(=O)NN2Cc3ccccc3C2=O)c2cccnc21	18.5			
COc1cc2c(cc1OC)CN(C(=O)/C=C(\C)c1c(-c3ccccc3)n(C)c3ncccc13)CC2	44			
COc1ccc(NC(=O)NC(=O)/C=C/c2c(-c3ccccc3)n(C)c3ncccc23)cc1OC	23.3			
COc1cc2c(cc1OC)CN(CCc1ccc(NC(=O)/C=C/c3ccc(Oc4ccc(-c5ccccn5)cc4)nc3)cc1)CC2	41.8			
COc1cc2c(cc1OC)CN(C(=O)/C=C/c1ccc(Oc3ccc(-c4ccccn4)cc3)nc1)CC2	26.7			
COc1cc2c(cc1OC)CN(CCc1ccc(NC(=O)/C=C/c3ccc(Oc4ccc(-c5ccccn5)c(O)c4)nc3)cc1)CC2	56.4	40.72		
COc1cc2c(cc1OC)CN(C(=O)/C=C/c1c(-c3ccccc3)n(C)c3ncccc13)CC2	40			
Cn1c(-c2ccccc2)c(/C=C/C(=O)NN2C(=O)c3ccccc3C2=O)c2cccnc21	18.9			
COc1cc2c(cc1OC)CN(CCc1ccc(NC(=O)/C=C/c3ccc(Oc4ccc(-c5ccccn5)cc4C)nc3)cc1)CC2	55.1	45.12		
[2H]c1c([2H])c(-c2ccccn2)c([2H])c([2H])c1Oc1ccc(/C=C/C(=O)Nc2ccc(CCN3CCc4cc(OC)c(OC)cc4C3)cc2)cn1	49.5			
COc1cc2c(cc1OC)CN(C(=O)/C=C(/c1c(-c3ccccc3)n(C)c3ncccc13)C(F)(F)F)CC2	32.5			
COc1ccc(-c2nnc(/C=C/c3c(-c4ccccc4)n(C)c4ncccc34)o2)cc1OC	15.1			
COc1cc2c(cc1OC)CN(C(=O)CCc1c(-c3ccccc3)n(C)c3ncccc13)CC2	17.7			
COc1cc2c(cc1OC)CN(CCc1ccc(NC(=O)C(O)c3c(-c4ccccc4)n(C)c4ccccc34)cc1)CC2 (stereo not given)	55.3	30.35		
COc1ccc2c(C)c(CC(=O)Nc3ccc(CCN4CCc5cc(OC)c(OC)cc5C4)cc3)c(=O)oc2c1	50.5	16.95		
COc1cc2c(cc1OC)CN(CCc1ccc(NC(=O)/C=C/c3c(-c4ccccc4)oc4ccccc4c3=O)cc1)CC2	55.2	24.55		
